ChEMBL document CHEMBL1151962, “Identification of N,1,4,4-tetramethyl-8-{[4-(4-methylpiperazin-1-yl)phenyl]amino}-4,5-dihydro-1H-pyrazolo[4,3-h]quinazoline-3-carboxamide (PHA-848125), a potent, orally available cyclin dependent kinase inhibitor” (J Med Chem, 2009)
≈ marks a conversion by molar mass, not a printed value.

Legend:
[1] = biological target: Tyrosine-protein kinase ZAP-70 (Homo sapiens, UniProt P43403); test: Inhibition of ZAP-70
[2] = biological target: Cell division cycle 7-related protein kinase (Homo sapiens, UniProt O00311); test: Inhibition of CDC7
[3] = biological target: Serine/threonine-protein kinase PLK1 (Homo sapiens, UniProt P53350); test: Inhibition of PLK1
Aurora kinase B = Aurora kinase B (Homo sapiens, UniProt Q96GD4); test: Inhibition of Aurora B
[4] = biological target: Mitogen-activated protein kinase 11 (Homo sapiens, UniProt Q15759); test: Inhibition of P38beta
[5] = biological target: Mast/stem cell growth factor receptor Kit (Homo sapiens, UniProt P10721); test: Inhibition of C-KIT
[6] = Inhibition of SULU1
A2780 [7] = test: Antitumor activity against human A2780 cells xenografted in nude mouse assessed as tumor growth inhibition at 30 mg/kg, po BID for 10 consecutive days; type: functional; design: scale not given: the % may be the effect or the level left
Summary of the method: (§1)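 A2780 human ovarian xenografts were grown in nude mice. Compound was given orally at 20, 30 or 40 mg/kg twice daily for 10 consecutive days. The read-out was tumor growth inhibition.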

[8] = biological target: Serine/threonine-protein kinase PAK 4 (Homo sapiens, UniProt O96013); test: Inhibition of PAK4
[9] = biological target: RAC-alpha serine/threonine-protein kinase (Homo sapiens, UniProt P31749); test: Inhibition of AKT1
[10] = biological target: STE20-like serine/threonine-protein kinase (Homo sapiens, UniProt Q9H2G2); test: Inhibition of STLK2
[11] = biological target: Serine/threonine-protein kinase Nek6 (Homo sapiens, UniProt Q9HC98); test: Inhibition of NEK6
A2780 [12] = test: Effect on cell cycle progression in human A2780 cells assessed as decrease in accumulation at S phase at 1 uM after 24 hrs by flow cytometry; type: functional; design: scale not given: the % may be the effect or the level left
Summary of the method: (§2)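 A2780 cells (ECACC) were seeded at 25 000 cells/cm² in RPMI 1640 pH 7.4 with 10% FBS, 2 mM L-glutamine and penicillin-streptomycin, at 37 °C and 5% CO2. After 24 h, cells were exposed to 1 μM compound for 24 h. Floating and trypsin/EDTA-detached cells were pooled and PBS-washed. Samples were split for flow cytometry and BrdU incorporation. Results are expressed versus untreated control cells.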

[13] = Inhibition of CK2
[14] = biological target: Fibroblast growth factor receptor 1 (Homo sapiens, UniProt P11362); test: Inhibition of FGFR1
[15] = Inhibition of PDGFR
A2780 [16] = test: Effect on cell cycle progression in human A2780 cells assessed as decrease in accumulation at G2/M phase at 1 uM after 24 hrs by flow cytometry; type: functional; design: scale not given: the % may be the effect or the level left; summary of the method: as §2
A2780 [17] = test: Antitumor activity against human A2780 cells xenografted in nude mouse assessed as tumor growth inhibition at 20 mg/kg, po BID for 10 consecutive days; type: functional; design: scale not given: the % may be the effect or the level left; summary of the method: as §1
A2780 [18] = test: Antiproliferative activity against human A2780 cells after 72 hrs by cell Titer_Glo assay; type: functional, cell-based; conditions: A2780, 72 h
Summary of the method: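 A2780 cells were seeded at 10000–30000 cells/cm² in medium with 10% FCS. After 24 h they were treated with serial dilutions of compound, in two replicates. Cell amount was read by Cell Titer Glo 72 h after treatment. IC50 came from sigmoidal fitting.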

[19] = biological target: Cyclin-dependent kinase 1/cyclin B1 (Homo sapiens, UniProt P06493); test: Inhibition of CDK1/Cyclin B
Summary of the method: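 Biochemical kinase-panel assay against the CDK1/cyclin B complex; IC50 in μM, reported as the mean of two or more experiments.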

[20] = biological target: Proto-oncogene tyrosine-protein kinase receptor Ret (Homo sapiens, UniProt P07949); test: Inhibition of RET
[21] = biological target: Serine/threonine-protein kinase Chk1 (Homo sapiens, UniProt O14757); test: Inhibition of CHK1
[22] = biological target: Vascular endothelial growth factor receptor 2 (Homo sapiens, UniProt P35968); test: Inhibition of VEGFR2
[23] = biological target: Tyrosine-protein kinase Lyn (Homo sapiens, UniProt P07948); test: Inhibition of LYN
[24] = biological target: Glycogen synthase kinase-3 beta (Homo sapiens, UniProt P49841); test: Inhibition of GSK3-beta
[25] = Inhibition of NIM
[26] = biological target: Inhibitor of nuclear factor kappa-B kinase subunit epsilon (Homo sapiens, UniProt Q14164); test: Inhibition of IKKi
[27] = biological target: Insulin-like growth factor 1 receptor (Homo sapiens, UniProt P08069); test: Inhibition of IGF1R
Insulin receptor = Insulin receptor (Homo sapiens, UniProt P06213); test: Inhibition of IR
Aurora kinase A = biological target: T1, Aurora kinase A (Homo sapiens, UniProt O14965); test: Inhibition of Aurora A
T1 sequence (O14965 whole entry): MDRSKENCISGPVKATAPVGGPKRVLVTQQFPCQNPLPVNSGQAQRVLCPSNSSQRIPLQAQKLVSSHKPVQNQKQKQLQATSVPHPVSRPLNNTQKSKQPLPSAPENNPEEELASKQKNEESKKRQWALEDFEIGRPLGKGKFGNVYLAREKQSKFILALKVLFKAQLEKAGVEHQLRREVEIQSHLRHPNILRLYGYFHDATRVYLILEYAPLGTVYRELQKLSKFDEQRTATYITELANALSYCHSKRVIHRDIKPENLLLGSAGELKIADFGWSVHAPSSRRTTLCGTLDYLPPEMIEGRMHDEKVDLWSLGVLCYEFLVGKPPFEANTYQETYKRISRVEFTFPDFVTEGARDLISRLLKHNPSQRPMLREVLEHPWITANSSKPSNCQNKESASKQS

[28] = biological target: Mitogen-activated protein kinase 14 (Homo sapiens, UniProt Q16539); test: Inhibition of P38alpha
[29] = biological target: Mitogen-activated protein kinase 1 (Homo sapiens, UniProt P28482); test: Inhibition of ERK2
[30] = Solubility at pH 7; type: physicochemical; conditions: buffer
[31] = biological target: cAMP-dependent protein kinase catalytic subunit alpha (Homo sapiens, UniProt P17612); test: Inhibition of PKAalpha
[32] = biological target: Vascular endothelial growth factor receptor 3 (Homo sapiens, UniProt P35916); test: Inhibition of VEGFR3
A2780 [33] = test: Antitumor activity against human A2780 cells xenografted in nude mouse assessed as tumor growth inhibition at 40 mg/kg, po BID for 10 consecutive days; type: functional; design: scale not given: the % may be the effect or the level left; summary of the method: as §1
A2780 [34] = test: Effect on cell cycle progression in human A2780 cells assessed as increase in accumulation at […] phase at 1 uM after 24 hrs by flow cytometry; type: functional; summary of the method: as §2
[35] = biological target: Inhibitor of nuclear factor kappa-B kinase subunit beta (Homo sapiens, UniProt O14920); test: Inhibition of IKK2
A2780 [36] = test: Inhibition of DNA synthesis in human A2780 cells assessed as decrease in […] incorporation at 1 uM after 24 hrs by flow cytometry; type: functional; design: scale not given: the % may be the effect or the level left; summary of the method: as §2
[37] = biological target: Protein kinase C beta type (Homo sapiens, UniProt P05771); test: Inhibition of PKCbeta
[38] = biological target: MAP kinase-activated protein kinase 2 (Homo sapiens, UniProt P49137); test: Inhibition of MAPKAPK2
[39] = biological target: 3-phosphoinositide-dependent protein kinase 1 (Homo sapiens, UniProt O15530); test: Inhibition of PDK1
3-phosphoinositide-dependent protein kinase 1, sequence (O15530 whole entry): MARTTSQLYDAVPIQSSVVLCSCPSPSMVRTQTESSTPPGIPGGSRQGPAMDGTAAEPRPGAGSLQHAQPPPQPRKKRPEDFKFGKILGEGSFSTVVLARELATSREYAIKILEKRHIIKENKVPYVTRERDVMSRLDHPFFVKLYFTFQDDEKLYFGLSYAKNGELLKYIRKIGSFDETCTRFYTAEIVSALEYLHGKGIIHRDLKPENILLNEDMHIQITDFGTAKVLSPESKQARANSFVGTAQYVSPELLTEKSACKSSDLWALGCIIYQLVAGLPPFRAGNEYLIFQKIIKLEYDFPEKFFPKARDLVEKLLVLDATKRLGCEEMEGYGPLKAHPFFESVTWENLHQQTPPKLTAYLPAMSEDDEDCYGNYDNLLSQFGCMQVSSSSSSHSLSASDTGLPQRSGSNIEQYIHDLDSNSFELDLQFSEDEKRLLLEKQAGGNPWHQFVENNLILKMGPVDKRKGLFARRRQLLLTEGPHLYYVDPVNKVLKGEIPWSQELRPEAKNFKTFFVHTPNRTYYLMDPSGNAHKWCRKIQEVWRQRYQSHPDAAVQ

Tyrosine-protein kinase Lyn, sequence (P07948 whole entry): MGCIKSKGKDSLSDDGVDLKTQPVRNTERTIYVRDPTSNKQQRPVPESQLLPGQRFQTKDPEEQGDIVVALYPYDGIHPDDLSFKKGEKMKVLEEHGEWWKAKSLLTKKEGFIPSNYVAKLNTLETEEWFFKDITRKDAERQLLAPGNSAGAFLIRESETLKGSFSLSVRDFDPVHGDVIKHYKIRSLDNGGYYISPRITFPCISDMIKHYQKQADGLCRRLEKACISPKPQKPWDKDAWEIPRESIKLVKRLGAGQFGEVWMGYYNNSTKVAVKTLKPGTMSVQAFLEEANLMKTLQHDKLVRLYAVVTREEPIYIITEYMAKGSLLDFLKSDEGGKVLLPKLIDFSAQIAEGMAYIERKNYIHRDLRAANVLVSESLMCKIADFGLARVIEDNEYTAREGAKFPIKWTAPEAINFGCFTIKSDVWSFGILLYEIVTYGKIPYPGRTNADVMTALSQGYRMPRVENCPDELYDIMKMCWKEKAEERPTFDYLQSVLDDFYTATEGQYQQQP
Aurora kinase B, sequence (Q96GD4 whole entry): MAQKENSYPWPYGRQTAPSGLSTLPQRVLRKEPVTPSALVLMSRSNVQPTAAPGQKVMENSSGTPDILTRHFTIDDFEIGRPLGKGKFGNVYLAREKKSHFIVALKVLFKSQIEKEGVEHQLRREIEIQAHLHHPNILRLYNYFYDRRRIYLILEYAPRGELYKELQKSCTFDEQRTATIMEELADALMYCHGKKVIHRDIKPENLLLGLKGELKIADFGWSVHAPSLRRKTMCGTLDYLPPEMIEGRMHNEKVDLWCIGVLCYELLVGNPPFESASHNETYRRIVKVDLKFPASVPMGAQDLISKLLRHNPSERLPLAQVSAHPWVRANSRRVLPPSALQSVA
Vascular endothelial growth factor receptor 3, sequence (P35916 whole entry): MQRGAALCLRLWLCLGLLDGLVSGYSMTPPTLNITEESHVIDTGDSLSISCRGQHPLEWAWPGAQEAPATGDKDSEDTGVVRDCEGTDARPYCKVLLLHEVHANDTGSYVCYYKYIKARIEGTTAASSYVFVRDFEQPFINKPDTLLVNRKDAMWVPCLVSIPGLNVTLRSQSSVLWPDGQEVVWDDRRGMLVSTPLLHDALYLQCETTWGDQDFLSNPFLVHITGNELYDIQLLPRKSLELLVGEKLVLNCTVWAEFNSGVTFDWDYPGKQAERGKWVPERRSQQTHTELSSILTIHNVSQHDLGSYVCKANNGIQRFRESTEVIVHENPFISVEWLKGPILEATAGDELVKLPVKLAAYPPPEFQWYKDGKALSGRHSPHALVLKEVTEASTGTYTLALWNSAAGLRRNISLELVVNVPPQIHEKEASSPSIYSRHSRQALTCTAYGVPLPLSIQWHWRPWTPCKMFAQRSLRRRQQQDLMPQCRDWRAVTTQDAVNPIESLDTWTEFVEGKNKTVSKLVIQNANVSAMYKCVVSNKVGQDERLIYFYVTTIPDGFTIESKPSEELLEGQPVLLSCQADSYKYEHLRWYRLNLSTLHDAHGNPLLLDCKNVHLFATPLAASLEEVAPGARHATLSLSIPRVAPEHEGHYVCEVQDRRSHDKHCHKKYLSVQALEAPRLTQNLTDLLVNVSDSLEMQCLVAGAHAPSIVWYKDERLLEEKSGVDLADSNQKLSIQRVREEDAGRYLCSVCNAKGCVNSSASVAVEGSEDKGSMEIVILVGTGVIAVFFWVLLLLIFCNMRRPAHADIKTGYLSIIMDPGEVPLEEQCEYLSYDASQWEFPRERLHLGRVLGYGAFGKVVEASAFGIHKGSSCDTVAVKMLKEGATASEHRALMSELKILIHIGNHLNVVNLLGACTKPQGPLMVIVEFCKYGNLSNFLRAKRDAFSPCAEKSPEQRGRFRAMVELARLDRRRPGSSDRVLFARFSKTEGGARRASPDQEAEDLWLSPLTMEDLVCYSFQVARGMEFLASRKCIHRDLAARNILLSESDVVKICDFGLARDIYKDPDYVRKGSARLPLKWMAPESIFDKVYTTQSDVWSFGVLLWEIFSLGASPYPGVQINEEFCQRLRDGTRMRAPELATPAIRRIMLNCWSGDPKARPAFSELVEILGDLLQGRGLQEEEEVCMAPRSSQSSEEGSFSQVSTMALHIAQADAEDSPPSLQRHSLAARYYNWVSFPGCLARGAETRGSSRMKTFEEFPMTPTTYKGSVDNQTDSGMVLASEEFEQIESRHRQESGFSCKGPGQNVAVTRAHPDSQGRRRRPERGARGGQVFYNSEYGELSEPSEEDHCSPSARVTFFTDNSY
Cyclin-dependent kinase 1/cyclin B1, sequence (P06493 whole entry): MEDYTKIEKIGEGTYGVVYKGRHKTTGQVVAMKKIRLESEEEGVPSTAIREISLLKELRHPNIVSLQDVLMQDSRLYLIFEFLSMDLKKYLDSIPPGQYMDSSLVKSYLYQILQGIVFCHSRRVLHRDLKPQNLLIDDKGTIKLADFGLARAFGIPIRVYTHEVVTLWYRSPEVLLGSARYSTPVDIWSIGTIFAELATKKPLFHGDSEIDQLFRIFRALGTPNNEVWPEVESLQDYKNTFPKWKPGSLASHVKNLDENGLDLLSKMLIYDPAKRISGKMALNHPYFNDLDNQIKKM
Cyclin-dependent kinase 1/cyclin B1, sequence (P14635 whole entry, further chain): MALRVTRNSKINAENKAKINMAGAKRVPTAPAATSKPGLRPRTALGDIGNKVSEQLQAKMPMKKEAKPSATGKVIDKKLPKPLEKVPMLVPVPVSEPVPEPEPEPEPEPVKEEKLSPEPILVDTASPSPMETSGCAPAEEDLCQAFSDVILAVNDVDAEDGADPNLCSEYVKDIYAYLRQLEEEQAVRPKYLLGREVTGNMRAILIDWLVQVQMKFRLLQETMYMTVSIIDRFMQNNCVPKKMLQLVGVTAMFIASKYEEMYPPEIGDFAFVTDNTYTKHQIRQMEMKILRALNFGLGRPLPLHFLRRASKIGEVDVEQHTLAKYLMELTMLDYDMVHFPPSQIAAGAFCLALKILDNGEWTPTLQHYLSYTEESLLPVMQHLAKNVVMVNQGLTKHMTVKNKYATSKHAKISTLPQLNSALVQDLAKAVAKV
Cell division cycle 7-related protein kinase, sequence (O00311 whole entry): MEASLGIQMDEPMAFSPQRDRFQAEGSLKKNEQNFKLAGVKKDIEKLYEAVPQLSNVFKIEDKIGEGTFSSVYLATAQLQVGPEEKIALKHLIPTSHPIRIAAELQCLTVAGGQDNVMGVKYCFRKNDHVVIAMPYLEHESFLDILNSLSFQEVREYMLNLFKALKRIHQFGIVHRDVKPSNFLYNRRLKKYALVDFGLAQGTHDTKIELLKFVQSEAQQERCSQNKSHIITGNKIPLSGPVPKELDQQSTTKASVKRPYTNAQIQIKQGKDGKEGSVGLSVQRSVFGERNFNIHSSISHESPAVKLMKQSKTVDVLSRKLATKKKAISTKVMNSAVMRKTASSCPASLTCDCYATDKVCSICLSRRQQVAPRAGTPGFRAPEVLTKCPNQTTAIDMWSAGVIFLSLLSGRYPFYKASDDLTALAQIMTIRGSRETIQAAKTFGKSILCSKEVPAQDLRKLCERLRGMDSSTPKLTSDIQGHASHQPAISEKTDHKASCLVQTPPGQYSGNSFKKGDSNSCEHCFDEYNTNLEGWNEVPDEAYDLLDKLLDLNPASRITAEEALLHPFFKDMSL
Serine/threonine-protein kinase Nek6, sequence (Q9HC98 whole entry): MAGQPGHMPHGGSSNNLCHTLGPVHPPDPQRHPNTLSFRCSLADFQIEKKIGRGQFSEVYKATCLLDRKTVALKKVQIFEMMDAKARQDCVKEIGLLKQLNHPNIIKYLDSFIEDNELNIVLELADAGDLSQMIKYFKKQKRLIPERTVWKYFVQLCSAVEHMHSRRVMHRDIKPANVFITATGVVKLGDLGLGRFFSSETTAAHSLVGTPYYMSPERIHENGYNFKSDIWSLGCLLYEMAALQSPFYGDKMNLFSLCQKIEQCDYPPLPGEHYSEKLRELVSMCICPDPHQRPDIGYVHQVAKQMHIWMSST
Serine/threonine-protein kinase PLK1, sequence (P53350 whole entry): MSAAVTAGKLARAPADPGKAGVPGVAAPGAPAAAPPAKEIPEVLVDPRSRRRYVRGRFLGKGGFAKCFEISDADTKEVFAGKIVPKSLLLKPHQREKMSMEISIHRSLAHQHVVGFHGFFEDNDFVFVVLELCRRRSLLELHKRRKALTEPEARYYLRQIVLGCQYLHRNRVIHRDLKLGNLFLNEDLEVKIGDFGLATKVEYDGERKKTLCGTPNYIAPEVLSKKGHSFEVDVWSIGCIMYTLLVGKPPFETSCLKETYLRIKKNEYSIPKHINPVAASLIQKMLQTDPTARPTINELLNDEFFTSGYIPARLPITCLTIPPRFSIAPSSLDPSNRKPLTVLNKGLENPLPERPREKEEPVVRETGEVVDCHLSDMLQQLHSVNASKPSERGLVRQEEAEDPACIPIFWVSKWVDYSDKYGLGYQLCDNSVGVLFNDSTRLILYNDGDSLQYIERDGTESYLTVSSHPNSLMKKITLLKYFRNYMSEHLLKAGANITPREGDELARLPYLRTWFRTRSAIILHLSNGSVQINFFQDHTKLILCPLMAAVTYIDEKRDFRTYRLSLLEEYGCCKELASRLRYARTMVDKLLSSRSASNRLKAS

CNC(=O)c1nn(C)c2c1C(C)(C)Cc1cnc(Nc3ccc(N4CCN(C)CC4)cc3)nc1-2 [MILCICLIB]
IC50 [1]: > 10 µM
IC50 [2]: > 10 µM
IC50 [3]: > 10 µM
IC50 (Aurora kinase B): 4.17 µM
IC50 [4]: > 10 µM
IC50 [5]: 0.668 µM
IC50 [6]: 2.87 µM
Activity (A2780 [7]): 76%
IC50 [8]: > 10 µM
IC50 [9]: > 10 µM
IC50 [10]: > 10 µM
IC50 [11]: 1.06 µM
Activity (A2780 [12]): 68%
IC50 [13]: > 10 µM
IC50 [14]: 1.21 µM
IC50 [15]: 0.579 µM
Activity (A2780 [16]): 40%
Activity (A2780 [17]): 53%
IC50 (A2780 [18]): 0.2 µM
IC50 [19]: 0.398 µM
IC50 [20]: 1.93 µM
IC50 [21]: > 10 µM
IC50 [22]: > 10 µM
IC50 [23]: > 10 µM
IC50 [24]: > 10 µM
IC50 [25]: 1.17 µM
IC50 [26]: > 10 µM
IC50 [27]: > 10 µM
IC50 (Insulin receptor): > 10 µM
IC50 (Aurora kinase A): 1.05 µM
IC50 [28]: > 10 µM
IC50 [29]: > 10 µM
solubility [30]: 191 µM (≈ 88 µg/mL)
IC50 [31]: > 10 µM
IC50 [32]: 0.92 µM
Activity (A2780 [33]): 91%
Activity (A2780 [34]): 49%
IC50 [35]: > 10 µM
Activity (A2780 [36]): 75%
IC50 [37]: > 10 µM
IC50 [38]: > 10 µM
IC50 [39]: > 10 µM
